Measurements taken from ChEMBL document CHEMBL3588752, “Synthesis and in Vitro Anticancer Activity of the First Class of Dual Inhibitors of REV-ERBβ and Autophagy” (J Med Chem, 2015).
Blank lines part the entries; values can stand above or below the compound they belong to. The source made the active and inactive calls. No cut-off for these calls is given here.

How the values were obtained:
[1] = tested on: HMEC; assay: Cytotoxicity against HMEC cells assessed as reduction in cell number incubated for 72 hrs; assay type: cell-based; settings: Homo sapiens
[2] = tested on: BT-474; assay: Cytotoxicity against human BT474 cells assessed as reduction in cell number incubated for 72 hrs; assay type: functional, cell-based; settings: BT-474, 72 h
Method in brief: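 Cells seeded at 2000/well and left overnight, then exposed 72 h to seven 3-fold serial dilutions from 100 µM. Cell number read by CyQUANT DNA dye (independent of metabolism), relative to vehicle as 100%. BT-474 grown in high-glucose DMEM, 4 mM L-glutamine, 10% FBS, 0.25 mM pyruvate.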

[3] = tested on: LNCaP; assay: Potency index, ratio of IC50 for chloroquine to IC50 for test compound against human LNCAP cells assessed as reduction in cell number incubated for 72 hrs; assay type: functional
Method in brief: (§1)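 HepG2 was grown in high-glucose DMEM with 4 mM L-glutamine, 10% FBS and 0.5 mM pyruvate; LNCaP in RPMI-1640 with 4 mM L-glutamine and 10% FBS. Cells were seeded at 2000/well, left overnight, then given seven 3-fold dilutions from 100 µM for 72 h. Cell number was read by CyQUANT DNA stain against vehicle (100%). IC50s came from log(inhibitor)–response fits, ≥6 experiments, and chloroquine IC50 was divided by test IC50.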

[4] = Toxicity against human BT474 cells assessed as reduction in cell number at 10 uM incubated for 16 hrs; assay type: cell-based; settings: bt-474, 16 h
[5] = tested on: HepG2; assay: Inhibition of autophagy in human HepG2 cells assessed as increase in GFP/RFP/LC3 chimera protein levels at 30 uM incubated for 4 hrs by fluorescent microscopy; assay type: functional, cell-based
Method in brief: (§2)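 Cells transduced with LC3 fused to acid-sensitive GFP and acid-insensitive RFP. Compound or DMSO vehicle added 48 h post-transduction. After 4 h, GFP and RFP fluorescent dots counted by fluorescence microscopy.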

[6] = tested on: HepG2; assay: Cytotoxicity against human HepG2 cells assessed as reduction in cell number incubated for 72 hrs; assay type: functional, cell-based; settings: HepG2, 72 h
Method in brief: (§3)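 Grown in high-glucose DMEM with 4 mM L-glutamine, 10% FBS and 0.5 mM sodium pyruvate. Seeded at 2000 cells/well overnight, then treated 72 h with seven 3-fold dilutions from 100 µM. Cell number by CyQUANT, % of vehicle. IC50 by log(inhibitor)–response fit, mean ± SEM, n ≥ 6.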

[7] = tested on: BT-474; assay: Lysosomotropic activity in human BT474 cells assessed as […] incubated for 24 hrs by lysosomotropy assay; assay type: functional, cell-based; settings: BT-474, 24 h
Method in brief: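 Seeded at 2000 cells/well overnight, then treated. Lysosomal staining (LysoTracker fluorescence) measured 24 h post-treatment. IC50 from concentration–response plots, mean ± SEM, N ≥ 6.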

[8] = tested on: LNCaP; assay: Cytotoxicity against human LNCAP cells assessed as reduction in cell number incubated for 72 hrs; assay type: functional, cell-based
Method in brief: (§4)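 RPMI-1640 with 4 mM L-glutamine and 10% FBS for culture. 2000 cells/well seeded overnight, then 72 h exposure to seven 3-fold dilutions (top 100 µM; top 900 µM for the reference autophagy inhibitor in MDA-MB-361). Cell number by CyQUANT relative to vehicle. IC50 from concentration–response curves, mean ± SEM, n ≥ 6.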

[9] = biological target: T1, Nuclear receptor subfamily 1 group D member 2 (Homo sapiens) (UniProt Q14995); assay: Inhibition of REV-ERBbeta in human HepG2 cells assessed as […] at 10 uM incubated for 16 hrs by immunoblot method; assay type: cell-based
T1 sequence (whole entry): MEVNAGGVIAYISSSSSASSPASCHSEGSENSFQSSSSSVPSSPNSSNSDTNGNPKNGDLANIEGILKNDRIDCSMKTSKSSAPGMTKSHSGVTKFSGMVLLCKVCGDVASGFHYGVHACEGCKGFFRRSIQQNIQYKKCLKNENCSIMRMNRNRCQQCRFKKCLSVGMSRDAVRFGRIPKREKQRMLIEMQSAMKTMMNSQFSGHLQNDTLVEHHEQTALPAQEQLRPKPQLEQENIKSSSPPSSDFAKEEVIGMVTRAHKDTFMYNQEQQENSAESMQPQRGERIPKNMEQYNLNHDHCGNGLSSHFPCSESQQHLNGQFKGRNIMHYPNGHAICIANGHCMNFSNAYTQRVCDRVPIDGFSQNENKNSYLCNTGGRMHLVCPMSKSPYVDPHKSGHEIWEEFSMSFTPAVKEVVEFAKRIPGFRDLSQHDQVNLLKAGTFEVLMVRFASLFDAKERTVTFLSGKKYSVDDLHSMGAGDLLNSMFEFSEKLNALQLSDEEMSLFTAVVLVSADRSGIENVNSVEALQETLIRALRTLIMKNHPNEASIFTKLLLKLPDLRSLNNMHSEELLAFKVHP

[10] = biological target: T1, Nuclear receptor subfamily 1 group D member 2 (Homo sapiens); assay: Inhibition of REV-ERBbeta in human BT474 cells assessed as increase in BMAL1 expression at 10 uM incubated for 16 hrs by immunoblot method; settings: BT-474
[11] = tested on: SK-BR-3; assay: Inhibition of autophagy in human SKBR3 cells assessed as increase in GFP/RFP/LC3 chimera protein levels at 30 uM incubated for 4 hrs by fluorescent microscopy; assay type: functional, cell-based; method in brief: as §2
[12] = tested on: BT-474; assay: Inhibition of autophagy in human BT474 cells assessed as increase in LC3-II protein levels at 10 uM by immunoblot method; assay type: functional, cell-based
Method in brief: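 BT-474 exposed 4 h at 10 µM. Protein extracted in RIPA buffer and immunoblotted for LC3B and GAPDH in TBS-T with 5% BSA. HRP secondary at 1:20000, ECL detection. Band densitometry reported as LC3B/GAPDH ratio.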

[13] = biological target: T2, Nuclear receptor subfamily 1 group D member 2 (Homo sapiens, UniProt Q14995); assay: (§5) Inhibition of REV-ERBbeta (unknown origin) expressed in HEK293 cells incubated for 24 hrs assessed as inhibition of receptor-mediated transcriptional repression by REV-ERB luciferase reporter assay; assay type: cell-based
T2 sequence (Q14995 whole entry): T1 sequence (whole entry)
Method in brief: (§6)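 HEK-293 co-transfected with a REV-ERBβ expression plasmid and a reporter with two REV-ERB response elements driving Cypridina luciferase. Compounds added the next day; luciferase activity read after 24 h. IC50 from concentration–response plots, mean ± SEM, N ≥ 6.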

[14] = biological target: T1, Nuclear receptor subfamily 1 group D member 2 (Homo sapiens); assay: Inhibition of REV-ERBbeta in human SKBR3 cells assessed as […] at 10 uM incubated for 16 hrs by immunoblot method; assay type: cell-based; settings: SK-BR-3
[15] = tested on: MDA-MB-361; assay: Cytotoxicity against human MDA-MB-361 cells assessed as reduction in cell number incubated for 72 hrs; assay type: functional, cell-based; settings: MDA-MB-361, 72 h; method in brief: as §4
[16] = biological target: T1, Nuclear receptor subfamily 1 group D member 2 (Homo sapiens); assay: Inhibition of REV-ERBbeta in human LNCAP cells assessed as […] at 10 uM incubated for 16 hrs by immunoblot method; assay type: cell-based
[17] = tested on: LNCaP; assay: Inhibition of autophagy in human LNCAP cells assessed as increase in GFP/RFP/LC3 chimera protein levels at 30 uM incubated for 4 hrs by fluorescent microscopy; assay type: functional, cell-based; method in brief: as §2
[18] = Cytotoxicity against human SKBR3 cells assessed as reduction in cell number incubated for 72 hrs; assay type: functional, cell-based; settings: SK-BR-3, 72 h
Method in brief: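 McCoy's medium plus 10% FBS; 2000 cells/well, overnight attachment, 72 h treatment with seven 3-fold dilutions from 100 µM (900 µM top for the reference autophagy inhibitor). CyQUANT cell number as % of vehicle. IC50 by log(inhibitor)–response fitting, mean ± SEM of ≥6 experiments.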

[19] = tested on: MCF7; assay: Cytotoxicity against human MCF7 cells assessed as reduction in cell number incubated for 72 hrs; assay type: functional, cell-based; settings: MCF7, 72 h; method in brief: as §3
[20] = tested on: HepG2; assay: Potency index, ratio of IC50 for chloroquine to IC50 for test compound against human HepG2 cells assessed as reduction in cell number incubated for 72 hrs; assay type: functional; method in brief: as §1
[21] = biological target: T1, Nuclear receptor subfamily 1 group D member 2 (Homo sapiens); assay: as §5; assay type: cell-based; method in brief: as §6

SMILES: CC(C)N1CCN(Cc2cc(CNC3(c4ccccc4F)CCCC3)ccc2O)CC1
IC50 [1]: > 100 µM
IC50 [2]: 33.3 µM

SMILES: CN1CCN(Cc2cc(CNCc3ccccc3F)ccc2O)CC1
IC50 [2]: > 100 µM

SMILES: Oc1ccc(CNC2(c3ccccc3F)CCCC2)cc1CN1CCNCC1
IC50 [1]: > 100 µM
IC50 [2]: 31.9 µM

SMILES: CN1CCN(Cc2cc(CNC3(c4ccccc4F)CCC3)ccc2O)CC1
IC50 [2]: > 100 µM

SMILES: CN1CCN(Cc2cccc(CNC3(c4ccccc4F)CCCC3)c2)CC1
IC50 [1]: > 100 µM
IC50 [2]: 34 µM

IC50 [7]: 10 µM
inhibition [9]: Active
inhibition [10]: Active
IC50 [13]: 1.34 µM
inhibition [14]: Active
inhibition [16]: Active
SMILES: CN1CCC(Cc2cccc(CNC3(c4ccc(F)cc4)CCCC3)c2)CC1
Ratio IC50 [3]: 4
Activity [4]: Non-toxic
IC50 [1]: > 100 µM
inhibition [5]: Active
IC50 [6]: 2.73 µM
IC50 [8]: 8.68 µM
inhibition [11]: Active
inhibition [12]: Active
IC50 [15]: 30.6 µM
inhibition [17]: Active
IC50 [18]: 16 µM
IC50 [2]: 2.1 µM
IC50 [19]: 2.19 µM
Ratio IC50 [20]: 10

IC50 [7]: 10 µM
inhibition [10]: Active
IC50 [13]: 17.5 µM
SMILES: CN1CCN(Cc2cc(CNC3(c4ccccc4F)CCCC3)ccc2O)CC1
Activity [4]: Non-toxic
IC50 [1]: > 100 µM
inhibition [12]: Active
IC50 [2]: 30.1 µM

SMILES: CN1CCN(Cc2cc(C(=O)NC3(c4ccccc4F)CCCC3)ccc2O)CC1
IC50 [2]: > 100 µM

IC50 [7]: 10 µM
inhibition [10]: Active
inhibition [21]: Active
SMILES: CN1CCC(Cc2cccc(CNC3(c4ccccc4F)CCCC3)c2)CC1
Activity [4]: Non-toxic
IC50 [1]: > 100 µM
inhibition [12]: Active
IC50 [2]: 15.5 µM

SMILES: CN1CCN(Cc2cc(CNC(C)(C)c3ccccc3F)ccc2O)CC1
IC50 [2]: > 100 µM

SMILES: CN1CCN(Cc2ccccc2CNC2(c3ccccc3F)CCCC2)CC1
IC50 [2]: > 100 µM

SMILES: Oc1ccc(CNC2(c3ccccc3F)CCCC2)cc1CN1CCOCC1
IC50 [2]: > 100 µM

SMILES: Oc1ccc(CNC2(c3ccccc3F)CCCC2)cc1CN1CCCCC1
IC50 [1]: > 100 µM
IC50 [2]: 35.6 µM

SMILES: Fc1ccccc1C1(NCc2cccc(CN3CCCCC3)c2)CCCC1
IC50 [1]: > 100 µM
IC50 [2]: 40 µM

SMILES: CC(=O)N1CCN(Cc2cc(CNC3(c4ccccc4F)CCCC3)ccc2O)CC1
IC50 [2]: > 100 µM

SMILES: CN1CCN(Cc2cc(CNC3(c4ccccc4F)CCCCC3)ccc2O)CC1
IC50 [1]: > 100 µM
IC50 [2]: 30.7 µM
